Reference: ChEMBL document CHEMBL1772954, “Antifungal, cytotoxic and SAR studies of a series of N-alkyl, N-aryl and N-alkylphenyl-1,4-pyrrolediones and related compounds” (Bioorg Med Chem, 2011)
Converted amounts (≈) assume the structure as drawn.

Key:
Assay type in all cases: functional
Candida albicans = assay: Antifungal activity against Candida albicans ATCC 10213
Outline: (§1)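 CLSI M27-A3 broth microdilution in RPMI-1640 buffered to pH 7.0 with MOPS. Inoculum 1-5 × 10^3 CFU/mL. Compound twofold dilutions from 250 to 0.24 µg/ml, final DMSO <1%. Incubated at 35 °C in a moist, dark chamber and read at 48 h. MIC is the lowest concentration giving total growth inhibition. For MFC, 5 µL from clear wells was plated in duplicate on SDA; MFC is the lowest concentration with no growth.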

Candida tropicalis = assay: Antifungal activity against Candida tropicalis C 131 2000; outline: as §1
Saccharomyces cerevisiae = assay: Antifungal activity against Saccharomyces cerevisiae ATCC 9763; outline: as §1
Cryptococcus neoformans = assay: Antifungal activity against Cryptococcus neoformans ATCC 32264; outline: as §1
Aspergillus fumigatus = assay: Antifungal activity against Aspergillus fumigatus ATCC 26934
Outline: (§2)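 Broth microdilution per CLSI M38-A2 in RPMI-1640 with MOPS at pH 7.0. Inoculum 1-5 × 10^3 CFU/mL, with twofold compound dilutions spanning 250-0.24 µg/ml (final DMSO <1%). Plates incubated at 35 °C, moist and dark, and read when the control fungus had grown. MIC is total growth inhibition. MFC comes from subculturing clear wells in duplicate onto SDA.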

Aspergillus flavus = assay: Antifungal activity against Aspergillus flavus ATCC 9170; outline: as §2
Aspergillus niger = assay: Antifungal activity against Aspergillus niger ATCC 9029; outline: as §2
Nannizzia gypsea = assay: Antifungal activity against Microsporum gypseum C 115 2000
Outline: (§3)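 Dermatophytes tested by CLSI M38-A2 microdilution in MOPS-buffered RPMI-1640 at pH 7.0. Inoculum 1-5 × 10^3 CFU/mL; compounds 250 to 0.24 µg/ml in twofold steps, final DMSO <1%. Incubated at 28 °C in a moist, dark chamber and read according to control growth. MIC is the lowest concentration with complete inhibition. MFC is the lowest concentration with no growth after duplicate subculture on SDA.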

Trichophyton rubrum = assay: Antifungal activity against Trichophyton rubrum C 113 2000; outline: as §3
[1] = system: Trichophyton mentagrophytes; assay: Antifungal activity against Trichophyton mentagrophytes ATCC 9972; outline: as §3

| Compound | MFC (Candida albicans) [µg/mL] | MFC (Candida tropicalis) [µg/mL] | MIC (Candida tropicalis) [µg/mL] | MFC (Saccharomyces cerevisiae) [µg/mL] | MIC (Saccharomyces cerevisiae) [µg/mL] | MFC (Cryptococcus neoformans) [µg/mL] | MIC (Cryptococcus neoformans) [µg/mL] | MFC (Aspergillus fumigatus) [µg/mL] | MIC (Aspergillus fumigatus) [µg/mL] | MFC (Aspergillus flavus) [µg/mL] | MIC (Aspergillus flavus) [µg/mL] | MFC (Aspergillus niger) [µg/mL] | MIC (Aspergillus niger) [µg/mL] | MFC (Nannizzia gypsea) [µg/mL] | MIC (Nannizzia gypsea) [µg/mL] | MFC (Trichophyton rubrum) [µg/mL] | MIC (Trichophyton rubrum) [µg/mL] | MFC [1] [µg/mL] | MIC [1] [µg/mL] | MIC (Candida albicans) [µg/mL] |
| --- | --- | --- | --- | --- | --- | --- | --- | --- | --- | --- | --- | --- | --- | --- | --- | --- | --- | --- | --- | --- |
| O=C(O)/C=C\C(=O)NCCCc1ccccc1 | > 250 | > 250 | > 250 | > 250 | > 250 | > 250 | > 250 | > 250 | > 250 | > 250 | > 250 | > 250 | > 250 | > 250 | 250 (≈ 1070 µM) | > 250 | 250 (≈ 1070 µM) | > 250 | > 250 | – |
| CC1=C(C)C(=O)N(c2ccccc2)C1=O | > 250 | > 250 | > 250 | > 250 | > 250 | 250 (≈ 1240 µM) | 125 (≈ 621 µM) | > 250 | > 250 | > 250 | > 250 | > 250 | > 250 | > 250 | 250 (≈ 1240 µM) | 125 (≈ 621 µM) | 62.5 (≈ 311 µM) | 250 (≈ 1240 µM) | 125 (≈ 621 µM) | > 250 |
| O=C(O)/C=C\C(=O)NCCCCc1ccccc1 | > 250 | > 250 | > 250 | > 250 | > 250 | > 250 | > 250 | > 250 | > 250 | > 250 | > 250 | > 250 | > 250 | > 250 | > 250 | > 250 | > 250 | > 250 | > 250 | – |
| O=C1C=CC(O)N1Cc1ccccc1 (stereo not drawn) | > 250 | > 250 | > 250 | > 250 | > 250 | > 250 | 250 (≈ 1320 µM) | > 250 | > 250 | > 250 | > 250 | > 250 | > 250 | > 250 | > 250 | > 250 | > 250 | > 250 | > 250 | > 250 |
| CC1=C(C)C(=O)N(Cc2ccccc2)C1=O | > 250 | > 250 | 125 (≈ 581 µM) | > 250 | 250 (≈ 1160 µM) | 250 (≈ 1160 µM) | 125 (≈ 581 µM) | > 250 | > 250 | > 250 | > 250 | > 250 | > 250 | 250 (≈ 1160 µM) | 125 (≈ 581 µM) | 125 (≈ 581 µM) | 62.5 (≈ 290 µM) | 250 (≈ 1160 µM) | 125 (≈ 581 µM) | 125 (≈ 581 µM) |
| O=C1C(c2ccccc2)=C(c2ccccc2)C(=O)N1CCc1ccccc1 | > 250 | > 250 | > 250 | > 250 | > 250 | > 250 | > 250 | > 250 | > 250 | > 250 | > 250 | > 250 | > 250 | > 250 | > 250 | > 250 | > 250 | > 250 | > 250 | > 250 |
| O=C(O)/C=C\C(=O)NCCc1ccccc1 | > 250 | > 250 | > 250 | > 250 | > 250 | > 250 | > 250 | > 250 | > 250 | > 250 | > 250 | > 250 | > 250 | > 250 | 250 (≈ 1140 µM) | > 250 | 250 (≈ 1140 µM) | > 250 | > 250 | – |
| C[C@@H]1[C@H](O)[C@@H](C)/C=C/C=C/C=C/C=C/C=C/C=C/C=C/[C@H](O[C@@H]2O[C@H](C)[C@@H](O)[C@H](N)[C@@H]2O)C[C@@H]2O[C@](O)(C[C@@H](O)C[C@@H](O)[C@H](O)CC[C@@H](O)C[C@@H](O)CC(=O)O[C@H]1C)C[C@H](O)[C@H]2C(=O)O [AMPHOTERICIN B] | 1.95 (≈ 2.11 µM) | 0.97 (≈ 1.05 µM) | 0.48 (≈ 0.519 µM) | 1.95 (≈ 2.11 µM) | 0.48 (≈ 0.519 µM) | 0.97 (≈ 1.05 µM) | 0.24 (≈ 0.26 µM) | 0.97 (≈ 1.05 µM) | 0.48 (≈ 0.519 µM) | 1.95 (≈ 2.11 µM) | 0.48 (≈ 0.519 µM) | 3.9 (≈ 4.22 µM) | 0.48 (≈ 0.519 µM) | 0.48 (≈ 0.519 µM) | 0.12 (≈ 0.13 µM) | 0.24 (≈ 0.26 µM) | 0.06 (≈ 0.0649 µM) | 0.24 (≈ 0.26 µM) | 0.06 (≈ 0.0649 µM) | 0.97 (≈ 1.05 µM) |
| CN(C/C=C/C#CC(C)(C)C)Cc1cccc2ccccc12 [TERBINAFINE] | – | – | – | – | – | – | – | – | – | – | – | – | – | 0.06 (≈ 0.206 µM) | 0.03 (≈ 0.103 µM) | 0.03 (≈ 0.103 µM) | 0.01 (≈ 0.0343 µM) | 0.06 (≈ 0.206 µM) | 0.03 (≈ 0.103 µM) | – |
